The text below walks through data of ChEMBL document CHEMBL1145747, “Potent inhibition of NTPase/helicase of the West Nile Virus by ring-expanded ("fat") nucleoside analogues” (J Med Chem, 2003).

By IC50 is commonly meant the midpoint of a concentration-inhibition curve. High values mean weaker potency in that assay, low ones greater potency in that assay.

The target in assay [1] is T1, ATP-dependent RNA helicase SUPV3L1, mitochondrial (Homo sapiens, UniProt Q8IYB8).
T1 sequence (Q8IYB8 whole entry): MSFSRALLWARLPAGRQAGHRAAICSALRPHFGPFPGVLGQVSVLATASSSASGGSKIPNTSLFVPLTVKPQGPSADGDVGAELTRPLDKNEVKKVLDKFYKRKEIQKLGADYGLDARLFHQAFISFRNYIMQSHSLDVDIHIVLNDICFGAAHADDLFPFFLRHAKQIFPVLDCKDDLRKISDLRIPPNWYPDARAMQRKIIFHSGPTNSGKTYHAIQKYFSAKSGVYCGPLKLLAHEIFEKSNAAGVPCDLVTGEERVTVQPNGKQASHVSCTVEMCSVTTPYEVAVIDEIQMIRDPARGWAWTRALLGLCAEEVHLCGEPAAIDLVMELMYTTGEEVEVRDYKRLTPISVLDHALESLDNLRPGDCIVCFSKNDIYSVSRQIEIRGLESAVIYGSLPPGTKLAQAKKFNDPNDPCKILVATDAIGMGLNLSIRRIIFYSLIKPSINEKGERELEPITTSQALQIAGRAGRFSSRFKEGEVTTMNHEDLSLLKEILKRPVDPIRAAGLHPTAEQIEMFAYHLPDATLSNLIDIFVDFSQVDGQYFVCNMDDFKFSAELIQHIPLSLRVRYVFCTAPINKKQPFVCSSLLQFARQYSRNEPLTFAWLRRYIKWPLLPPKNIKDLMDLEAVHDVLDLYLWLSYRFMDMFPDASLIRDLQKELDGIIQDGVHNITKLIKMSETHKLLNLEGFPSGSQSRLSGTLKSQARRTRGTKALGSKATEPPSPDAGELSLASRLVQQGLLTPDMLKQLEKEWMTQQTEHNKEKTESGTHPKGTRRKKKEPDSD
The experiment in a line: Inhibitory activity against human Suv3 helicase using RNA as substrate. The procedure, abridged:
(§1)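 Human Suv3(Δ1-159), expressed in E. coli from pQE60, 0.2 pmol per assay. Substrate: partially hybridized 32P-labelled DNA or RNA duplex (per line), 4.7 pM nucleotide base. Run with ATP at its Km of 4.2 µM in Tris/HCl pH 7.5 with MgCl2, 30 min at 30 °C. Released strand separated by TBE-PAGE and quantified by 32P counting. IC50 is 50% of control unwinding; representative of three experiments.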

Assay [2] concerns the target T1, ATP-dependent RNA helicase SUPV3L1, mitochondrial. As to the kind of experiment: Inhibitory activity determined against human Suv3 helicase using DNA as substrate. The procedure, abridged: as §1
Assay [3] has as its system West Nile virus. The experiment in a line: Inhibitory activity determined against west nile virus (WNV) NTPase/helicase (NTPase/helicase Non structural protein 3) using RNA as substrate. The format is functional. The method, boiled down:
(§2)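 WNV NTPase/helicase (2 pmol), purified from culture medium of virus-infected Vero E6 cells, unwinding a partially hybridized 32P 5'-labelled duplex (26-mer release strand on 40-mer template; DNA or RNA per line, 4.7 pM nucleotide base). Conditions: ATP at Km (9.5 µM), 20 mM Tris/HCl pH 7.5, 2 mM MgCl2, 30 min at 30 °C. Released strand resolved on TBE-PAGE and its radioactivity counted. IC50 is 50% of compound-free unwinding; representative of three independent experiments.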

Assay [4] relates to West Nile virus. The experiment in a line: Inhibitory activity determined against west nile virus (WNV) NTPase/helicase (NTPase/helicase Non structural protein 3) using DNA as substrate. It is filed as functional. The method, boiled down:
as §2

Assay [5] deals with West Nile virus. As to the kind of experiment: Inhibitory activity against west nile virus (WNV) NTPase/helicase (NTPase/helicase Non structural protein 3) using DNA as substrate. It is filed as functional. The method, boiled down:
as §2

Assay [6] relates to West Nile virus. As to the kind of experiment: Inhibitory activity against west nile virus (WNV) NTPase/helicase (NTPase/helicase Non structural protein 3) using RNA as substrate. It is filed as functional. The procedure, abridged: as §2

Molecules are shown by their SMILES. Values after ≈ are worked out from the molar mass of the structure shown.

`CCCCCCCCCCCCCCNc1nc(=O)c2ncn([C@@H]3O[C@H](CO)[C@@H](O)C3O)c2c(=O)[nH]1` (single isomer, unassigned): the IC50 in assay [1] is 59.1 µM; in assay [2] it was 591 µM; in assay [3] it was over 500 µg/mL; in assay [4] it was 3 µg/mL (≈ 5.91 µM).
The molecule `CCCCNc1nc(=O)c2c(ncn2C2O[C@H](CO)[C@@H](O)C2O)c(=O)[nH]1` (single isomer, unassigned) displayed an IC50 in assay [4] of over 300 µg/mL.
For the molecule `O=c1nc(NCCCc2ccccc2)[nH]c(=O)c2c1ncn2C1O[C@H](CO)[C@@H](O)C1O` (single isomer, unassigned), the IC50 in assay [4] is over 500 µg/mL.
For the molecule `CCCCCCCCCCCCNc1nc(=O)c2c(ncn2[C@@H]2C[C@H](O)[C@@H](CO)O2)c(=O)[nH]1`, the half-inhibitory concentration (IC50) in assay [1] is 324 µM; in assay [2] it was 539 µM; in assay [3], 100 µg/mL (≈ 216 µM); in assay [4], 3 µg/mL (≈ 6.47 µM).
`CCCCCCCNc1nc(=O)c2c(ncn2C2O[C@H](CO)[C@@H](O)C2O)c(=O)[nH]1` (single isomer, unassigned): in assay [4], the IC50 was over 300 µg/mL.
In the case of `CCCCCCCCCCCCNc1nc(=O)c2ncn([C@@H]3O[C@H](CO)[C@@H](O)C3O)c2c(=O)[nH]1` (single isomer, unassigned), the half-maximal inhibitory concentration (IC50) is 313 µM in assay [1], over 1040 µM in assay [2], 10 µg/mL (≈ 20.9 µM) in assay [3] and 1 µg/mL (≈ 2.09 µM) in assay [4].
The corresponding values for `CCCCCCCCCCCCCCCCNc1nc(=O)c2ncn([C@@H]3O[C@H](CO)[C@@H](O)C3O)c2c(=O)[nH]1` (single isomer, unassigned) are 56 µM, over 933 µM, 500 µg/mL (≈ 933 µM) and 250 µg/mL (≈ 467 µM).
Take `O=c1nc(NCc2ccccc2)[nH]c(=O)c2c1ncn2C1O[C@H](CO)[C@@H](O)C1O` (single isomer, unassigned): the IC50 in assay [4] is over 500 µg/mL.
Regarding `CCCCCCCCCCCCNc1nc(=O)c2c(ncn2Cc2ccc(OC)cc2)c(=O)[nH]1`, the IC50 is over 1070 µM in assay [1], over 1070 µM in assay [2], 1 µg/mL (≈ 2.14 µM) in assay [3] and 5 µg/mL (≈ 10.7 µM) in assay [4].
In assay [4], `CN(C)c1nc(=O)c2c(ncn2C2O[C@H](CO)[C@@H](O)C2O)c(=O)[nH]1` (single isomer, unassigned) showed an IC50 of over 300 µg/mL.
Regarding `O=c1nc(NCCCCc2ccccc2)[nH]c(=O)c2c1ncn2C1O[C@H](CO)[C@@H](O)C1O` (single isomer, unassigned), in assay [4], the half-inhibitory concentration (IC50) is over 500 µg/mL.
The same measure, in the same setting: the figure for `CCCNc1nc(=O)c2c(ncn2C2O[C@H](CO)[C@@H](O)C2O)c(=O)[nH]1` (single isomer, unassigned) is over 300 µg/mL.
On the same count and under the same terms, the figure for `CNc1nc(=O)c2c(ncn2C2O[C@H](CO)[C@@H](O)C2O)c(=O)[nH]1` (single isomer, unassigned) is over 300 µg/mL; for `CCCCCCNc1nc(=O)c2c(ncn2C2O[C@H](CO)[C@@H](O)C2O)c(=O)[nH]1` (single isomer, unassigned) it is over 300 µg/mL.
As to `O=c1nc(NCCc2ccccc2)[nH]c(=O)c2c1ncn2C1O[C@H](CO)[C@@H](O)C1O` (single isomer, unassigned), in assay [4], the IC50 is over 500 µg/mL.
Turning to `CCCCCCCCCCNc1nc(=O)c2ncn([C@@H]3O[C@H](CO)[C@@H](O)C3O)c2c(=O)[nH]1` (single isomer, unassigned), the IC50 in assay [1] is 1110 µM; in assay [2] it was over 1110 µM; in assay [3] it was 300 µg/mL (≈ 664 µM); in assay [4], 30 µg/mL (≈ 66.4 µM).
As for `CCCCCCCCCCCCCCCCCCNc1nc(=O)c2ncn([C@@H]3O[C@H](CO)[C@@H](O)C3O)c2c(=O)[nH]1` (single isomer, unassigned), the IC50 was 53.2 µM in assay [1], over 887 µM in assay [2], 100 µg/mL (≈ 177 µM) in assay [3] and 5 µg/mL (≈ 8.87 µM) in assay [4].
In assay [4], `CCCCCNc1nc(=O)c2c(ncn2C2O[C@H](CO)[C@@H](O)C2O)c(=O)[nH]1` (single isomer, unassigned) showed an IC50 of over 300 µg/mL.
On to `CCCCCCCCCCCCNc1nc(=O)c2c(ncn2[C@H]2C[C@H](O)[C@@H](CO)O2)c(=O)[nH]1`, for which the concentration for half-maximal inhibition (IC50) in assay [1] is over 1080 µM; in assay [2] it was 6.47 µM; in assay [3] it was 1.5 µg/mL (≈ 3.24 µM); in assay [4] it was 3 µg/mL (≈ 6.47 µM).
For the molecule `O=c1nc(Nc2ccccc2)[nH]c(=O)c2c1ncn2C1O[C@H](CO)[C@@H](O)C1O` (single isomer, unassigned), the IC50 in assay [1] and in assay [2] was over 1290 µM each time. Moreover, the results for the ED200 in assay [5] and in assay [6] were 300 µg/mL and 100 µg/mL, respectively.
Consider `CCCCCCCCCCCCNc1nc(O)c2ncnc-2c(O)n1`, for which the IC50 in assay [1] was over 1440 µM; in assay [2], over 1440 µM; in assay [3] it was over 500 µg/mL; in assay [4] it was over 500 µg/mL.
`CCNc1nc(=O)c2c(ncn2C2O[C@H](CO)[C@@H](O)C2O)c(=O)[nH]1` (single isomer, unassigned) displayed an IC50 in assay [4] of over 300 µg/mL.
On to `CCCCCCCCNc1nc(=O)c2ncn([C@@H]3O[C@H](CO)[C@@H](O)C3O)c2c(=O)[nH]1` (single isomer, unassigned), for which the IC50 in assay [4] was over 300 µg/mL.
